Test: Cytotoxicity against rat RBL2H3 cells by MTT assay
Type: cell-based
Design: concentration or dose not given beside the values
Conditions: rbl-2h3
Outline: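 RBL2H3 cells (α-MEM) or PC12 cells (D-MEM), both with 10% FBS, treated at a single dose in 0.1% DMSO; 0.1% DMSO control; 37 °C, 5% CO2. MTT (5 mg/mL) added 4 h before the end, then SDS/DMF lysis buffer (pH 7.2) for 6 h; absorbance read at 570 nm. Cytotoxicity % calculated from background-corrected OD versus control.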
Work on `CSCC[C@@H](NC(=O)[C@]12CC[C@@H](C)[C@H](C)[C@H]1C1=CC[C@@H]3[C@@]4(C)Cc5nc6ccccc6nc5C(C)(C)[C@@H]4CC[C@@]3(C)[C@]1(C)CC2)C(=O)O` yielded an Activity of 6.2%.
With `C[C@H]1[C@H](C)CC[C@]2(C(=O)O)CC[C@]3(C)C(=CC[C@@H]4[C@@]5(C)Cc6c([nH]c7ccc(Br)cc67)C(C)(C)[C@@H]5CC[C@]43C)[C@H]12` the Activity was 3.7%.
In the case of `C[C@H]1[C@H](C)CC[C@]2(C(=O)O)CC[C@]3(C)C(=CC[C@@H]4[C@@]5(C)Cc6cn[nH]c6C(C)(C)[C@@H]5CC[C@]43C)[C@H]12`, the Activity is reported as 0.1%.
With `C[C@H]1[C@H](C)CC[C@]2(C(=O)NCCCN3CCOCC3)CC[C@]3(C)C(=CC[C@@H]4[C@@]5(C)Cc6nc7ccccc7nc6C(C)(C)[C@@H]5CC[C@]43C)[C@H]12` the Activity was 31.3%.
Work on `COC(=O)C(Cc1ccccc1)NC(=O)[C@]12CC[C@@H](C)[C@H](C)[C@H]1C1=CC[C@@H]3[C@@]4(C)Cc5c([nH]c6ccc(Br)cc56)C(C)(C)[C@@H]4CC[C@@]3(C)[C@]1(C)CC2` (stereo partly drawn) yielded an Activity of 16%.
For `COC(=O)C(Cc1ccccc1)NC(=O)[C@]12CC[C@@H](C)[C@H](C)[C@H]1C1=CC[C@@H]3[C@@]4(C)Cc5cn[nH]c5C(C)(C)[C@@H]4CC[C@@]3(C)[C@]1(C)CC2` (stereo partly drawn), the Activity was 1.9%.
Compound `COC(=O)C(Cc1ccccc1)NC(=O)[C@]12CC[C@@H](C)[C@H](C)[C@H]1C1=CC[C@@H]3[C@@]4(C)Cc5nc6cc(Cl)c(Cl)cc6nc5C(C)(C)[C@@H]4CC[C@@]3(C)[C@]1(C)CC2` (stereo partly drawn) has an Activity of 7.7%.
Compound `CC(=O)O[C@H]1CC[C@]2(C)[C@H]3CC=C4[C@@H]5[C@@H](C)[C@H](C)CC[C@]5(C(=O)O)CC[C@@]4(C)[C@]3(C)CC[C@H]2C1(C)C` [O-ACETYLURSOLIC ACID] has an Activity of 4.1%.
Work on `CCOC(=O)CNC(=O)[C@]12CC[C@@H](C)[C@H](C)[C@H]1C1=CC[C@@H]3[C@@]4(C)Cc5c([nH]c6ccc(Br)cc56)C(C)(C)[C@@H]4CC[C@@]3(C)[C@]1(C)CC2` yielded an Activity of 1.7%.
`COC(=O)C(CC(C)C)NC(=O)[C@]12CC[C@@H](C)[C@H](C)[C@H]1C1=CC[C@@H]3[C@@]4(C)CCC(=O)C(C)(C)[C@@H]4CC[C@@]3(C)[C@]1(C)CC2` (stereo partly drawn) gave an Activity of 2.6%.
Compound `CCOC(=O)CNC(=O)[C@]12CC[C@@H](C)[C@H](C)[C@H]1C1=CC[C@@H]3[C@@]4(C)Cc5cnn(-c6ccccc6)c5C(C)(C)[C@@H]4CC[C@@]3(C)[C@]1(C)CC2` has an Activity of 1.2%.
`COC(=O)C(Cc1ccccc1)NC(=O)[C@]12CC[C@@H](C)[C@H](C)[C@H]1C1=CC[C@@H]3[C@@]4(C)C=C(C#N)C(=O)C(C)(C)[C@@H]4CC[C@@]3(C)[C@]1(C)CC2` (stereo partly drawn) gave an Activity of 5.4%.
`CCOC(=O)CNC(=O)[C@]12CC[C@@H](C)[C@H](C)[C@H]1C1=CC[C@@H]3[C@@]4(C)Cc5cnn(-c6ccc(F)cc6)c5C(C)(C)[C@@H]4CC[C@@]3(C)[C@]1(C)CC2` gave an Activity of 15.8%.
In the case of `COC(=O)C(CC(C)C)NC(=O)[C@]12CC[C@@H](C)[C@H](C)[C@H]1C1=CC[C@@H]3[C@@]4(C)Cc5nc6ccccc6nc5C(C)(C)[C@@H]4CC[C@@]3(C)[C@]1(C)CC2` (stereo partly drawn), the Activity is reported as 0.5%.
`COC(=O)C(CC(C)C)NC(=O)[C@]12CC[C@@H](C)[C@H](C)[C@H]1C1=CC[C@@H]3[C@@]4(C)Cc5cnoc5C(C)(C)[C@@H]4CC[C@@]3(C)[C@]1(C)CC2` (stereo partly drawn) showed an Activity of 17.7%.
`C[C@H]1[C@H](C)CC[C@]2(C(=O)O)CC[C@]3(C)C(=CC[C@@H]4[C@@]5(C)C=C(C#N)C(=O)C(C)(C)[C@@H]5CC[C@]43C)[C@H]12` showed an Activity of 4.3%.
With `COC(=O)C(Cc1ccccc1)NC(=O)[C@]12CC[C@@H](C)[C@H](C)[C@H]1C1=CC[C@@H]3[C@@]4(C)Cc5cnn(-c6ccccc6)c5C(C)(C)[C@@H]4CC[C@@]3(C)[C@]1(C)CC2` (stereo partly drawn) the Activity was 0.9%.
With `C[C@H]1[C@H](C)CC[C@]2(C(=O)NC3CCN(Cc4ccccc4)CC3)CC[C@]3(C)C(=CC[C@@H]4[C@@]5(C)Cc6nc7ccccc7nc6C(C)(C)[C@@H]5CC[C@]43C)[C@H]12` the Activity was 51.1%.
